Values after ≈ are worked out from the molar mass of the structure shown.
What follows are compounds tested on Plasmodium falciparum (assay: Antimalarial effect as schizonticidal activity against chloroquine-sensitive Plasmodium falciparum 3D7 after 40 hrs). Details: 3D7, 40 h.

Row | SMILES | MIC
1 | Cc1cc(NC(=O)c2ccccc2)c2cc(NC(=O)Nc3ccc(F)cc3)ccc2n1 | 10 µg/mL (≈ 24.1 µM)
2 | Cc1cc(NC(=O)CN2CCN(C)CC2)c2cc(NC(=O)Nc3ccc(F)cc3)ccc2n1 | 2 µg/mL (≈ 4.44 µM)
3 | CC(=O)c1ccc(NC(=O)Nc2ccc3nc(C)cc(NC(=O)c4ccco4)c3c2)cc1 | 10 µg/mL (≈ 23.3 µM)
4 | CC(=O)c1cccc(NC(=O)Nc2ccc3nc(C)cc(NC(=O)c4ccccc4)c3c2)c1 | 10 µg/mL (≈ 22.8 µM)
5 | Cc1cc(NC(=O)c2cccc(Cl)c2)c2cc(NC(=O)Nc3ccc(Cl)c(Cl)c3)ccc2n1 | 10 µg/mL (≈ 20 µM)
6 | CCN1CCN(CC(=O)Nc2cc(C)nc3ccc(NC(=O)Nc4cccc(C(F)(F)F)c4)cc23)CC1 | 0.5 µg/mL (≈ 0.972 µM)
7 | Cc1cc(NC(=O)c2ccccc2Cl)c2cc(NC(=O)Nc3cccc(C(F)(F)F)c3)ccc2n1 | 2 µg/mL (≈ 4.01 µM)
8 | Cc1cc(NC(=O)c2ccccc2)c2cc(NC(=O)Nc3cccc(Cl)c3)ccc2n1 | 50 µg/mL (≈ 116 µM)
9 | Cc1cc(NC(=O)c2ccccc2Cl)c2cc(NC(=O)Nc3ccc(F)cc3)ccc2n1 | 50 µg/mL (≈ 111 µM)
10 | Cc1cc(NC(=O)c2ccccc2Cl)c2cc(NC(=O)Nc3ccc(Br)cc3)ccc2n1 | 2 µg/mL (≈ 3.92 µM)
11 | CC(=O)Nc1cc(C)nc2ccc(NC(=O)Nc3cc(Cl)cc(Cl)c3)cc12 | 2 µg/mL (≈ 4.96 µM)
12 | CC(=O)c1ccc(NC(=O)Nc2ccc3nc(C)cc(NC(=O)CN4CCN(C)CC4)c3c2)cc1 | 1 µg/mL (≈ 2.11 µM)
13 | CC(=O)c1cccc(NC(=O)Nc2ccc3nc(C)cc(NC(=O)c4ccccc4Cl)c3c2)c1 | 2 µg/mL (≈ 4.23 µM)
14 | Cc1cc(NC(=O)c2ccccc2)c2cc(NC(=O)Nc3ccc(C)c(Cl)c3)ccc2n1 | 2 µg/mL (≈ 4.5 µM)
15 | CC(=O)Nc1cc(C)nc2ccc(NC(=O)Nc3ccc(C)c(Cl)c3)cc12 | 50 µg/mL (≈ 131 µM)
16 | Cc1cc(NC(=O)CN2CCN(C)CC2)c2cc(NC(=O)Nc3cccc(C#N)c3)ccc2n1 | 2 µg/mL (≈ 4.37 µM)
17 | Cc1cc(NC(=O)c2ccccc2)c2cc(NC(=O)Nc3ccc(Cl)cc3)ccc2n1 | > 50 µg/mL

Row | SMILES | MIC
18 | Cc1cc(NC(=O)c2ccccc2)c2cc(NC(=O)Nc3cccc(C#N)c3)ccc2n1 | 10 µg/mL (≈ 23.7 µM)
19 | Cc1cc(NC(=O)c2cccc(Cl)c2)c2cc(NC(=O)Nc3ccc(Cl)c(C(F)(F)F)c3)ccc2n1 | > 10 µg/mL
20 | Cc1cc(NC(=O)c2ccccc2Cl)c2cc(NC(=O)Nc3ccc(Cl)cc3)ccc2n1 | 2 µg/mL (≈ 4.3 µM)
21 | CC(=O)c1ccc(NC(=O)Nc2ccc3nc(C)cc(NC(=O)c4ccccc4)c3c2)cc1 | 50 µg/mL (≈ 114 µM)
22 | Cc1cc(NC(=O)c2ccccc2Cl)c2cc(NC(=O)Nc3ccc(F)c(Cl)c3)ccc2n1 | 10 µg/mL (≈ 20.7 µM)
23 | Cc1cc(NC(=O)c2ccccc2)c2cc(NC(=O)Nc3cccc(C(F)(F)F)c3)ccc2n1 | 10 µg/mL (≈ 21.5 µM)
24 | Cc1cc(NC(=O)c2ccccc2)c2cc(NC(=O)Nc3ccc(Cl)c(C(F)(F)F)c3)ccc2n1 | 1 µg/mL (≈ 2 µM)
25 | Cc1cc(NC(=O)c2ccccc2)c2cc(NC(=O)Nc3ccc(Cl)c(Cl)c3)ccc2n1 | 1 µg/mL (≈ 2.15 µM)
26 | Cc1cc(NC(=O)c2cccc(Cl)c2)c2cc(NC(=O)Nc3ccc(Br)cc3)ccc2n1 | 2 µg/mL (≈ 3.92 µM)
27 | Cc1cc(NC(=O)CN2CCN(C)CC2)c2cc(NC(=O)Nc3cccc(F)c3)ccc2n1 | 10 µg/mL (≈ 22.2 µM)
28 | Cc1cc(NC(=O)c2ccccc2)c2cc(NC(=O)Nc3cccc(Cl)c3C)ccc2n1 | 50 µg/mL (≈ 112 µM)
29 | CC(=O)c1ccc(NC(=O)Nc2ccc3nc(C)cc(NC(=O)c4ccccc4Cl)c3c2)cc1 | 2 µg/mL (≈ 4.23 µM)
30 | Cc1cc(NC(=O)c2cccc(Cl)c2)c2cc(NC(=O)Nc3cccc(F)c3)ccc2n1 | > 50 µg/mL
31 | Cc1cc(NC(=O)CN2CCN(C)CC2)c2cc(NC(=O)Nc3ccc(Cl)cc3)ccc2n1 | 0.5 µg/mL (≈ 1.07 µM)
32 | CC(=O)Nc1cc(C)nc2ccc(NC(=O)Nc3ccc(C(C)=O)cc3)cc12 | 10 µg/mL (≈ 26.6 µM)
33 | Cc1cc(NC(=O)c2cccc(Cl)c2)c2cc(NC(=O)Nc3cccc(C#N)c3)ccc2n1 | 1 µg/mL (≈ 2.19 µM)
34 | Cc1cc(NC(=O)c2ccccc2)c2cc(NC(=O)Nc3ccc(F)c(Cl)c3)ccc2n1 | 10 µg/mL (≈ 22.3 µM)

The compounds below were run on Plasmodium yoelii (assay: Antimalarial activity as parasitaemia after 28 days against chloroquine-resistant Plasmodium yoelii N67 infected Swiss mice (Mus musculus) at 50 mg/kg peroral dose over 7 days). Details: route oral.
Type: functional

Row | SMILES | Activity
35 | Cc1cc(NC(=O)c2ccccc2Cl)c2cc(NC(=O)Nc3ccc(Br)cc3)ccc2n1 | 8.8%
36 | CC(=O)c1ccc(NC(=O)Nc2ccc3nc(C)cc(NC(=O)c4ccccc4Cl)c3c2)cc1 | 5.98%

The compounds below were run on Plasmodium falciparum (assay: Antimalarial activity against chloroquine-sensitive Plasmodium falciparum 3D7 infected erythrocytes after 72 hrs by MSF assay). Details: 3D7, 72 h.

Row | SMILES | IC50
37 | CCN1CCN(CC(=O)Nc2cc(C)nc3ccc(NC(=O)Nc4cccc(C(F)(F)F)c4)cc23)CC1 | 0.028 µg/mL (≈ 0.0544 µM)
38 | CC(=O)c1ccc(NC(=O)Nc2ccc3nc(C)cc(NC(=O)CN4CCN(C)CC4)c3c2)cc1 | 0.014 µg/mL (≈ 0.0295 µM)
39 | Cc1cc(NC(=O)c2ccccc2)c2cc(NC(=O)Nc3ccc(Cl)c(C(F)(F)F)c3)ccc2n1 | 0.0194 µg/mL (≈ 0.0389 µM)
40 | Cc1cc(NC(=O)c2ccccc2)c2cc(NC(=O)Nc3ccc(Cl)c(Cl)c3)ccc2n1 | 0.0109 µg/mL (≈ 0.0234 µM)
41 | Cc1cc(NC(=O)CN2CCN(C)CC2)c2cc(NC(=O)Nc3ccc(Cl)cc3)ccc2n1 | 0.005 µg/mL (≈ 0.0107 µM)

These compounds were tested on Plasmodium yoelii (assay: Antimalarial activity as parasitaemia after 28 days against chloroquine-resistant Plasmodium yoelii N67 infected Swiss mice (Mus musculus) at 50 mg/kg peroral dose over 4 days). Details: route oral.
Type: functional
Summary of the method: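 Swiss mice (25 g, either sex, n=5) infected on day 0 with 1 × 10⁶ P. yoelii N67 chloroquine-resistant parasitized cells. Test compounds were given orally as an aqueous suspension at 50 mg/kg from day 0 to 3; vehicle controls were run alongside. Parasitaemia was counted on tail-vein thin smears on days 4, 7, 14, 21 and 28, or until death.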

Row | SMILES | Activity
42 | Cc1cc(NC(=O)c2ccccc2Cl)c2cc(NC(=O)Nc3ccc(Br)cc3)ccc2n1 | 1.9%
43 | CC(=O)c1ccc(NC(=O)Nc2ccc3nc(C)cc(NC(=O)c4ccccc4Cl)c3c2)cc1 | 3.03%

Source: ChEMBL document CHEMBL1139333, “Search for new pharmacophores for antimalarial activity. Part I: synthesis and antimalarial activity of new 2-methyl-6-ureido-4-quinolinamides” (Bioorg Med Chem, 2009)
